From ChEMBL document CHEMBL5230163, “Design, synthesis and antibacterial evaluation of a novel class of tetrahydrobenzothiophene derivatives” (2023)
≈ marks a conversion by molar mass, not a printed value. Calls of active or inactive are those of the source. The calls are words filed in the database; no cut-off is given here.

What was measured:
Escherichia coli = experiment: Antibacterial activity against Escherichia coli ATCC 25922 assessed as inhibition of bacterial growth by standard broth microdilution method; assay type: functional
How it was run: (§1)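 Broth microdilution in 96-well plates. Overnight culture (5 μl) moved into 5 ml fresh medium and grown to log phase, then diluted to 2 × 10^6 CFU ml−1. Each well received 100 μl cell suspension plus 100 μl of compound at various concentrations (200 μl final). Read-out was MIC. Run three times.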

Salmonella [1] = experiment: Antibacterial activity against Salmonella ATCC 12022 assessed as inhibition of bacterial growth by standard broth microdilution method; assay type: functional; how it was run: as §1
Staphylococcus aureus = experiment: Antibacterial activity against Staphylococcus aureus ATCC 25923 assessed as inhibition of bacterial growth by standard broth microdilution method; assay type: functional; how it was run: as §1
Pseudomonas aeruginosa [2] = experiment: Antibacterial activity against Pseudomonas aeruginosa ATCC 27853 assessed as inhibition of bacterial growth by standard broth microdilution method; assay type: functional; how it was run: as §1
Salmonella [3] = experiment: Antibacterial activity against Salmonella ATCC 12022 assessed as reduction in living bacterial cell counts at 1X to 4XMIC measured within 2 hrs by time-kill assay; assay type: functional, organism-based
Pseudomonas aeruginosa [4] = experiment: Bacteriostatic activity against Pseudomonas aeruginosa ATCC 27853 at 1X to 4XMIC measured after 2 to 24 hrs by time-kill assay; assay type: functional, organism-based; conditions: time 2-24 hrs
Pseudomonas aeruginosa [5] = experiment: Antibacterial activity against Pseudomonas aeruginosa ATCC 27853 assessed as inhibition of bacterial growth at 0.5XMIC measured for 24 hrs by time-kill assay; assay type: functional, organism-based
Salmonella [6] = experiment: Antibacterial activity against Salmonella ATCC 12022 assessed as inhibition of bacterial growth at 0.5XMIC measured for 24 hrs by time-kill assay; assay type: functional, organism-based
Salmonella [7] = experiment: Bacteriostatic activity against Salmonella ATCC 12022 at 1X to 4XMIC measured after 2 to 24 hrs by time-kill assay; assay type: functional, organism-based; conditions: time 2-24 hrs
Pseudomonas aeruginosa [8] = experiment: Antibacterial activity against Pseudomonas aeruginosa ATCC 27853 assessed as reduction in living bacterial cell counts at 1X to 4XMIC measured within 2 hrs by time-kill assay; assay type: functional, organism-based

Compound | MIC (Escherichia coli) | MIC (Salmonella [1]) | MIC (Staphylococcus aureus) | MIC (Pseudomonas aeruginosa [2]) | Activity (Salmonella [3]) | Activity (Pseudomonas aeruginosa [4]) | Activity (Pseudomonas aeruginosa [5]) | Activity (Salmonella [6]) | Activity (Salmonella [7]) | Activity (Pseudomonas aeruginosa [8])
CCC1CCc2c(sc(NC(=O)c3cccc([N+](=O)[O-])c3F)c2C(=O)O)C1 (stereo unspecified) | 19.9 µM (≈ 7.82 µg/mL) | 19.9 µM (≈ 7.82 µg/mL) | 1.25 µM (≈ 0.491 µg/mL) | 0.61 µM (≈ 0.239 µg/mL) |  |  |  |  |  | 
CCC1CCc2c(sc(NC(=O)c3ccc([N+](=O)[O-])cc3)c2C(=O)O)C1 (stereo unspecified) | 6.68 µM (≈ 2.5 µg/mL) | 1.67 µM (≈ 0.625 µg/mL) | 6.68 µM (≈ 2.5 µg/mL) | 1.67 µM (≈ 0.625 µg/mL) |  |  |  |  |  | 
CC1CCc2c(sc(NC(=O)c3ccc(F)cc3)c2C(=O)O)C1 (stereo unspecified) | 1.47 µM (≈ 0.49 µg/mL) | 1.47 µM (≈ 0.49 µg/mL) | 1.47 µM (≈ 0.49 µg/mL) | 0.72 µM (≈ 0.24 µg/mL) |  |  |  |  |  | 
Cc1c(C(=O)Nc2sc3c(c2C(=O)O)CCC(C)C3)cccc1[N+](=O)[O-] (stereo unspecified) | 0.64 µM (≈ 0.24 µg/mL) | 1.31 µM (≈ 0.49 µg/mL) | 83.6 µM (≈ 31.3 µg/mL) | 1.31 µM (≈ 0.49 µg/mL) |  |  |  |  |  | 
CCC1CCc2c(sc(NC(=O)c3ccccc3)c2C(=O)O)C1 (stereo unspecified) | 1.49 µM (≈ 0.491 µg/mL) | 0.73 µM (≈ 0.24 µg/mL) | 11.8 µM (≈ 3.9 µg/mL) | 0.73 µM (≈ 0.24 µg/mL) |  |  |  |  |  | 
CCC1CCc2c(sc(NC(=O)c3ccc(Cl)cc3)c2C(=O)O)C1 (stereo unspecified) | 3.44 µM (≈ 1.25 µg/mL) | 1.72 µM (≈ 0.626 µg/mL) | 3.44 µM (≈ 1.25 µg/mL) | 3.44 µM (≈ 1.25 µg/mL) |  |  |  |  |  | 
CC1CCc2c(sc(NC(=O)c3ccccc3I)c2C(=O)O)C1 (stereo unspecified) | 1.11 µM (≈ 0.49 µg/mL) | 0.54 µM (≈ 0.238 µg/mL) | 1.11 µM (≈ 0.49 µg/mL) | 1 µM (≈ 0.441 µg/mL) | Active | Active | inactive | inactive | Active | Active
O=C(O)c1cn(C2CC2)c2cc(N3CCNCC3)c(F)cc2c1=O [CIPROFLOXACIN] | 1.27 µM (≈ 0.421 µg/mL) | 2.54 µM (≈ 0.842 µg/mL) |  | 10.1 µM (≈ 3.35 µg/mL) |  |  |  |  |  | 
CCC1CCc2c(sc(NC(=O)c3ccc(F)cc3)c2C(=O)O)C1 (stereo unspecified) | 1.8 µM (≈ 0.625 µg/mL) | 7.19 µM (≈ 2.5 µg/mL) | 1.8 µM (≈ 0.625 µg/mL) | 7.19 µM (≈ 2.5 µg/mL) |  |  |  |  |  | 
COc1ccc(C(=O)Nc2sc3c(c2C(=O)O)CCC(C)C3)cc1 (stereo unspecified) | 1.42 µM (≈ 0.49 µg/mL) | 90.6 µM (≈ 31.3 µg/mL) | 1.42 µM (≈ 0.49 µg/mL) | 45.3 µM (≈ 15.6 µg/mL) |  |  |  |  |  | 
CC1CCc2c(sc(NC(=O)c3ccccc3)c2C(=O)O)C1 (stereo unspecified) | 1.56 µM (≈ 0.492 µg/mL) | 1.56 µM (≈ 0.492 µg/mL) | 99.2 µM (≈ 31.3 µg/mL) | 1.56 µM (≈ 0.492 µg/mL) |  |  |  |  |  | 
CC1CCc2c(sc(NC(=O)c3ccc(F)cc3F)c2C(=O)O)C1 (stereo unspecified) | 22.2 µM (≈ 7.82 µg/mL) | 11.1 µM (≈ 3.9 µg/mL) | 1.4 µM (≈ 0.492 µg/mL) | 11.1 µM (≈ 3.9 µg/mL) |  |  |  |  |  | 
CCC1CCc2c(sc(NC(=O)c3ccc(F)cc3F)c2C(=O)O)C1 (stereo unspecified) | 1.71 µM (≈ 0.625 µg/mL) | 1.71 µM (≈ 0.625 µg/mL) | 3.42 µM (≈ 1.25 µg/mL) | 1.71 µM (≈ 0.625 µg/mL) |  |  |  |  |  | 
Cc1ccc(C(=O)Nc2sc3c(c2C(=O)O)CCC(C)C3)c(C)c1 (stereo unspecified) | 5.69 µM (≈ 1.95 µg/mL) | 1.43 µM (≈ 0.491 µg/mL) | 1.43 µM (≈ 0.491 µg/mL) | 1.43 µM (≈ 0.491 µg/mL) |  |  |  |  |  | 
CCC1CCc2c(sc(NC(=O)c3ccc(C)cc3C)c2C(=O)O)C1 (stereo unspecified) | 3.5 µM (≈ 1.25 µg/mL) | 1.75 µM (≈ 0.626 µg/mL) | 3.5 µM (≈ 1.25 µg/mL) | 1.75 µM (≈ 0.626 µg/mL) |  |  |  |  |  | 
CCC1CCc2c(sc(NC(=O)c3cc([N+](=O)[O-])cc([N+](=O)[O-])c3)c2C(=O)O)C1 (stereo unspecified) | 1.49 µM (≈ 0.625 µg/mL) | 1.49 µM (≈ 0.625 µg/mL) | 2.98 µM (≈ 1.25 µg/mL) | 1.49 µM (≈ 0.625 µg/mL) |  |  |  |  |  | 
CC1CCc2c(sc(NC(=O)c3cc(Cl)ccc3F)c2C(=O)O)C1 (stereo unspecified) | 1.33 µM (≈ 0.489 µg/mL) | 1.33 µM (≈ 0.489 µg/mL) | 2.66 µM (≈ 0.978 µg/mL) | 1 µM (≈ 0.368 µg/mL) |  |  |  |  |  | 
GENTAMICIN |  |  | 1.27 µM |  |  |  |  |  |  | 
CCC1CCc2c(sc(NC(=O)c3ccccc3Cl)c2C(=O)O)C1 (stereo unspecified) | 1.72 µM (≈ 0.626 µg/mL) | 1.72 µM (≈ 0.626 µg/mL) | 1.72 µM (≈ 0.626 µg/mL) | 1.72 µM (≈ 0.626 µg/mL) |  |  |  |  |  | 
CC1CCc2c(sc(NC(=O)c3c(F)cccc3F)c2C(=O)O)C1 (stereo unspecified) | 11.1 µM (≈ 3.9 µg/mL) | 1.4 µM (≈ 0.492 µg/mL) | 1.4 µM (≈ 0.492 µg/mL) | 1.4 µM (≈ 0.492 µg/mL) |  |  |  |  |  | 
O=C(Nc1sc2c(c1C(=O)O)CCCC2)c1ccc(Cl)cc1 | 1.46 µM (≈ 0.49 µg/mL) | 1.46 µM (≈ 0.49 µg/mL) | 1.46 µM (≈ 0.49 µg/mL) | 1.46 µM (≈ 0.49 µg/mL) |  |  |  |  |  | 
